Screening data: PubChem, several laboratories
Ec RNAP inh – inhibitors of Escherichia coli RNA polymerase. P0A8V2. E. coli RNA polymerase, fluorescence transcription assay. inhibition, %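 (tested at 10 µM)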. 62,000 compounds, 0.2% hits; in the data active = inhibition above about 20%;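 also: 0% = enzyme without compound and 100% = no enzyme blank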
DAT uptake mod – human DAT dopamine uptake with cocaine, either direction; Q01959; LLC-PK1 hDAT cells, [14C]-dopamine uptake with cocaine IC80; actives deviate in either direction; B-score at 10 µM; 110,000 compounds, 1.3% hits;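 active = Z score or B-score, a plate-position-corrected score, falls beyond the plate's 99.7% confidence bounds, in either direction; inactive = both scores lie inside the 99.7% bounds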;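 also: scored against the spread of the other compound wells on the same plate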
Target sequence (Q01959 whole entry, looked up): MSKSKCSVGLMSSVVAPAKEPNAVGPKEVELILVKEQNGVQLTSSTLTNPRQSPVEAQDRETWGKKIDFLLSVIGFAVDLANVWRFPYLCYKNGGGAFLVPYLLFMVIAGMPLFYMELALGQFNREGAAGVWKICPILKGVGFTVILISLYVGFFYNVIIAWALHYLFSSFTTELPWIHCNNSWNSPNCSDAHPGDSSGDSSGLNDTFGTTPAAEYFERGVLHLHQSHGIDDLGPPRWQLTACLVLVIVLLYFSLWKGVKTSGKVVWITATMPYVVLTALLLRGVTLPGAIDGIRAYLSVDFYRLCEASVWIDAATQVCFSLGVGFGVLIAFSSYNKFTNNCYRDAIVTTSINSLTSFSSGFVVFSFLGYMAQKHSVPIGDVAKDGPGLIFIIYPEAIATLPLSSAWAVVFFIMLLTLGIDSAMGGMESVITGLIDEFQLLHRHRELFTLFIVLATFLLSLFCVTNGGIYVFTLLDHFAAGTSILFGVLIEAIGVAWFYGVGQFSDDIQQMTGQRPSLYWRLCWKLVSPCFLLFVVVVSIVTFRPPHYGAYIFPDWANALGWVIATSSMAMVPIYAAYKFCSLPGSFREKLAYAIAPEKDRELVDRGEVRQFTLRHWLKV
AP ELISA ortho – orthogonal test for alternative complement pathway inhibitors; Human serum alternative complement pathway, LPS-coated ELISA, C3 deposition; tested in compound mixtures; inhibition, % at 5 µM; 62,000 compounds, 0.08% hits; AID 1235;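 active = inhibition above 30% in each of the two pooled mixtures holding the compound, so the lower value exceeds 30%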;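 also: 0% = serum in Mg-EGTA without compound and 100% = EDTA serum blank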
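Test system: human serum complement alternative pathway, C3 deposition onto LPS / Medium: Mg2+-EGTA GVB++ buffer containing human serum at 1:15 dilution / Probe or stimulus: Plate-bound LPS / Times: 1 h at 37 °C / Signal: ELISA with HRP anti-human C3 antibody, TMB substrate, absorbance 450 nm / Measure: percent inhibition / Repeats: two pool placements per compound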
HEK293 NFkB inh – lowers PMA/ionomycin-induced NF-kB signal in HEK293 cells. AID 465. inhibition, % at 3 µM. HEK-293 NF-kB luciferase reporter, luminescence. 62,000 compounds, 0.21% hits;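 active = inhibition above the mean of all tested compounds plus 3 SD, cut at about 40% in these data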;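 also: 0% = stimulated DMSO wells and 100% = 10 µM reference inhibitor 5653914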
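Timing: 1 h pretreatment, 16 h stimulation, 37 °C; system: HEK-293 cells with stable firefly luciferase reporter driven by four HIV NF-kB elements; doses: 3 µM once, 0.30% DMSO; measured by: luciferase luminescence; control set: DMSO and 10 µM reference inhibitor; repeats: single test; reagent: PMA plus ionomycin mix as NF-kB-activating stimulus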
D1 allo mod – allosterically modulates the human D1 dopamine receptor | P21728 | HEK293 D1, CRE-luciferase, dopamine EC30 potentiation; actives deviate in either direction | B-score at 10 µM | 58,000 compounds, 5.9% hits;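 active = luminescence count or its row- and column-corrected plate score outside the 99.7% band of the plate's sample wells, on either side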
D1 mod confirm – confirmation of human D1 dopamine receptor allosteric modulators | shares compounds with D1 allo mod | HEK293 D1 CRE-luciferase, dopamine EC30 potentiation; hits give high values | luminescence at 10 µM | 2,200 compounds, 88% hits;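 active = luminescence in either of two replicates above the same-plate mean plus 3 SD of the low-dose dopamine control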
D1 ag no DA – activates D1 CRE-luciferase signal without dopamine present; shares compounds with D1 allo mod; HEK293 D1 CRE-luciferase, luminescence, no dopamine; hits give high values; luminescence at 10 µM; 1,900 compounds, 0.8% hits; in the data active = luminescence above about 3900
Isoprot counter – isoproterenol response counter-screen activity for D1 modulators; 2,200 compounds, 63% hits; calls only at 10 µM; AID 647; shares compounds with D1 allo mod; HEK293 D1 CRE-luciferase, isoproterenol EC30 counter-screen;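 active = luminescence in either replicate above plate mean of wells with a partly effective reference agonist dose plus 3 SD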;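 also: isoproterenol raises cAMP through native beta-adrenoceptor Gs so signal bypasses D1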
The depositor's hits bear a star; i = inactive; . = no result shown; + = active, no number. Only a selection was taken, and hits are over-represented in it overall.

SMILES	Ec RNAP inh	DAT uptake mod	AP ELISA ortho	HEK293 NFkB inh	D1 allo mod	D1 mod confirm	D1 ag no DA	Isoprot counter
Cc1cc(C)n(-c2nc3ccccc3nc2Nc2ccc(CC(=O)O)cc2)n1	3	0.49	23	8	21*	7376*	1728	i
CCCCN1C2=NCCCN2c2ccccc21	.	-0.11	.	.	.	.	.	.
Oc1ccc2ccccc2c1C=Nc1cc(C(F)(F)F)ccc1N1CCCC1	.	-0.2	.	.	.	.	.	.
COC(=O)C1=C(COc2ccccc2)NC(=O)NC1c1ccc(Br)cc1 (stereo unspecified)	.	-0.074	.	.	.	.	.	.
COc1ccc(N/C=C2/CCCCC2=O)cc1	8	0.82	-8	-16	2.8*	4708	1400	i
CC(C)OC(=O)CSc1nc2cccnc2n1C1CCCCC1	6	0.097	-2	-8	22*	27160*	1608	+
ONC(=Nc1ccccc1)C(=Nc1ccccc1)NO	-5	-0.088	.	.	.	.	.	.
CCC(Sc1nc(=O)cc(N)n1CCc1ccccc1)C(=O)Nc1ccccc1C#N (stereo unspecified)	0	0.66	0	2	5.2*	3424*	1792	i
CCOC(=O)c1ccccc1Nc1cc(C)nc2nc(C)nn12	7	0.22	13	0	1.8*	10192*	1536	+
N#Cc1cc2ccccc2nc1SCC(=O)Nc1ccc(S(=O)(=O)N2CCCC2)cc1	3	0.81	19	5	2.5*	9776*	1832	i
CCOC(=O)C1=C(C)NC(=O)NC1c1cccc(OC)c1OCc1ccccc1Cl (stereo unspecified)	.	0.31	.	.	.	.	.	.
CC1CCc2sc3ncnc(N4CCOCC4)c3c2C1 (stereo unspecified)	6	-0.89	5	5	19*	14216*	1432	+
CSc1nnc(Cn2c(=O)sc3ccccc32)n1-c1ccccc1	-1	-0.18	11	6	0.29	.	.	.
CCCc1cc(C(=O)NC2CCCCC2)no1	7	0.44	-7	-14	-0.84	.	.	.
C=CCSc1nc2sc(C)c(C)c2c(=O)n1CC=C	.	1.4	.	.	.	.	.	.
CCOc1c(C)cc2[nH]c(CCC(=O)O)nc2c1C	14	0.69	-5	.	-0.6	.	.	.
CCn1c2ccccc2c2nnc(SCCCn3c(=O)[nH]c4ccccc43)nc21	11	0.42	5	12	9.6*	10684*	1736	i
C#CCNC(=O)C1=C[C@@H](c2csc3ccccc23)C[C@@H](OCc2ccc(CO)cc2)O1	.	0.56	.	.	.	.	.	.
Nc1nc(Nc2cccc(C(F)(F)F)c2)nc(C(F)(F)F)n1	1	-0.31	27	-1	8*	15108*	1664	+
O=c1c2cccc3c2c(nn1CN1CCOCC1)-c1ccccc1-3	2	-0.14	14	-1	5.3*	8092*	1824	+
COC(=O)Cc1[nH]nc2c1C(c1c[nH]c3ccccc13)C(C#N)=C(N)O2 (stereo unspecified)	10	-1.6	11	16	8*	10912*	.	+
CCOC(=O)c1c(NC(=O)c2cccs2)sc(C)c1CC	4	0.23	22	23	3.8*	10804*	1624	i
COc1ccc(NC(C)=O)cc1NC(=O)CN1CCN(C(=O)c2ccco2)CC1	.	2	.	.	.	.	.	.
Cc1cc(=O)c2n(Cc3ccc(Cl)cc3)nc[n+]2[nH]1	49*	0.91	-2	2	4.7*	8876*	1700	i
CCCn1c(CCc2ccccc2)nnc1SCC(=O)N1CCOCC1	6	-0.27	4	12	3.2*	4772	1664	i
